ChEMBL document CHEMBL4052661, “Structure Based Design of N-(3-((1H-Pyrazolo[3,4-b]pyridin-5-yl)ethynyl)benzenesulfonamides as Selective Leucine-Zipper and Sterile-α Motif Kinase (ZAK) Inhibitors” (J Med Chem, 2017)
pIC50: −log10 of the molar value.

Experiments:
[1] = target: Mitogen-activated protein kinase kinase kinase 20 (Homo sapiens, UniProt Q9NYL2); experiment: Inhibition of N-terminal GST-tagged recombinant human full-length ZAK expressed in baculovirus infected Sf9 insect cells using MBP as substrate after 30 mins by ADP-Glo assay
Mitogen-activated protein kinase kinase kinase 20, sequence (Q9NYL2 whole entry): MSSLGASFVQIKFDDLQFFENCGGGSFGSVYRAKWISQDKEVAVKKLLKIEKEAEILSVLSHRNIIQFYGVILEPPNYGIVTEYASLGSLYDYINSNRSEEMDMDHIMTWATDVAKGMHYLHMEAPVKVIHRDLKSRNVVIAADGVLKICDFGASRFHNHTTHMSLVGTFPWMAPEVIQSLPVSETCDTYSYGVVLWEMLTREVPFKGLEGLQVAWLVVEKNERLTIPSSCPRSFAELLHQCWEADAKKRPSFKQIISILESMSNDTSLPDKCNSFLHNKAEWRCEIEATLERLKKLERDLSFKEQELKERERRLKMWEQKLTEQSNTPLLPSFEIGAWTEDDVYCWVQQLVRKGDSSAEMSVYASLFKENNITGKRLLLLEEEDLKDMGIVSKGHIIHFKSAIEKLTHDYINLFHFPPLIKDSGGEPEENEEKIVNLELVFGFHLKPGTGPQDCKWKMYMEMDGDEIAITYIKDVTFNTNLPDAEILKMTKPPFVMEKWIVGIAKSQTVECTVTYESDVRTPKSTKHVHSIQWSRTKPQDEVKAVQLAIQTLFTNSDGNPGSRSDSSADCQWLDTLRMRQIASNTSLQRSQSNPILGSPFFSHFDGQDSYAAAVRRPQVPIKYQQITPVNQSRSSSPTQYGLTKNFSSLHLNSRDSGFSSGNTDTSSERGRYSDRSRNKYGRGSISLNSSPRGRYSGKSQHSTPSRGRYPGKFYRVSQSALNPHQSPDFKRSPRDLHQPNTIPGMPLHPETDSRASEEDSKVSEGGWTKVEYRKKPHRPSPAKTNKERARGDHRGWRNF
In short: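 ZAK activity by ADP-Glo luminescence with MBP as substrate, ATP and serially diluted compound. Reaction started by adding ATP and run 30 min at room temperature. ADP-Glo reagent was added to stop it (40 min), then detection reagent for 30 min before reading luminescence. Curves fitted; each experiment repeated at least 3 times.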

[2] = target: Serine/threonine-protein kinase B-raf (Homo sapiens, UniProt P15056, V600E); experiment: Inhibition of recombinant human B-RAF V600E mutant using Ser/Thr3 as substrate after 1 hr by FRET-based Z'-Lyte assay
Serine/threonine-protein kinase B-raf (Homo sapiens, UniProt P15056, V600E), sequence (P15056 2-766 V600E limits assumed): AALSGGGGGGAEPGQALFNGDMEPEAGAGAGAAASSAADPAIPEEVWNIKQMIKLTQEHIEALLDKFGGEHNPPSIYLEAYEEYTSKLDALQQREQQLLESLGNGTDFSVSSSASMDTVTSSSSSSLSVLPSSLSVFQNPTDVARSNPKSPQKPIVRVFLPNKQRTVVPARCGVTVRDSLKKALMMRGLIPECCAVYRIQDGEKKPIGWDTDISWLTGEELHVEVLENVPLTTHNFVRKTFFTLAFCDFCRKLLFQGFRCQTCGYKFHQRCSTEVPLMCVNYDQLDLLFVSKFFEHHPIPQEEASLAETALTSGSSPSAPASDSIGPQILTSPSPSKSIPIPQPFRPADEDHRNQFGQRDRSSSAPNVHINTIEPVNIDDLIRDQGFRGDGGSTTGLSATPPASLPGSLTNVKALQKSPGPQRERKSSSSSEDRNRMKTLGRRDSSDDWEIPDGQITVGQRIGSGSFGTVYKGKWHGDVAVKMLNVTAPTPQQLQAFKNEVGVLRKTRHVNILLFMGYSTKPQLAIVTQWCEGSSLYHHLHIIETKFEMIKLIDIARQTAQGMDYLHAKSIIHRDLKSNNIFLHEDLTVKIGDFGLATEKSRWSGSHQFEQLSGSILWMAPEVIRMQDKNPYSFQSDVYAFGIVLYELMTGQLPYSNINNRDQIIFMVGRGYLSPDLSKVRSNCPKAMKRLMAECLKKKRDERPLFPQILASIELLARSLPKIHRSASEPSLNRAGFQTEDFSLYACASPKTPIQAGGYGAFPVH

[3] = target: Serine/threonine-protein kinase B-raf (Homo sapiens, UniProt P15056); experiment: Inhibition of wild type GST-tagged recombinant human full-length B-RAF expressed in baculovirus expression system using Ser/Thr3 as substrate after 1 hr by FRET-based Z'-Lyte assay
Serine/threonine-protein kinase B-raf (Homo sapiens, UniProt P15056), sequence (P15056 whole entry): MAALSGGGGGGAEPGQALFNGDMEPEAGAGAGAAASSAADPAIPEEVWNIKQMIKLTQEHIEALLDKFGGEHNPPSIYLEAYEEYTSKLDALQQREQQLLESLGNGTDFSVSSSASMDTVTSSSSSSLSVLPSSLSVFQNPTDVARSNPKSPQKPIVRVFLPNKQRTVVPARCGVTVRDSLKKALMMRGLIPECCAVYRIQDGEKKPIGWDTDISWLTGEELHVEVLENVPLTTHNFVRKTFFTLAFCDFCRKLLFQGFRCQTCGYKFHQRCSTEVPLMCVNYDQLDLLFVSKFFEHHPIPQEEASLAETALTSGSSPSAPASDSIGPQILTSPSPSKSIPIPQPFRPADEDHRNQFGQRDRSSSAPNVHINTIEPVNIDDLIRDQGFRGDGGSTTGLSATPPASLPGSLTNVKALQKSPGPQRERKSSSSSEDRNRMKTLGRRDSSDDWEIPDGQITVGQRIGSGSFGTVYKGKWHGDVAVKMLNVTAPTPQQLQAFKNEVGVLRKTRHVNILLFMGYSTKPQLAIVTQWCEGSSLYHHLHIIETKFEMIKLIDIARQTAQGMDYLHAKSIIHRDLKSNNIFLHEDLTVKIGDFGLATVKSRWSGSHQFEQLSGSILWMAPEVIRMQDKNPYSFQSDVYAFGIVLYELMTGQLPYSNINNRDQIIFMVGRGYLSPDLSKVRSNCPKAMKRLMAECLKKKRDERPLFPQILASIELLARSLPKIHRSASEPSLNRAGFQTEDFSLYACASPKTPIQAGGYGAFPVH
In short: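 Z'-Lyte FRET assay with Ser/Thr3 peptide in kinase buffer; the final reaction held 0.002 ng B-Raf for wild type. Incubated 1 h at room temperature, then 1 h development to cleave nonphosphorylated peptide, then stop reagent. Means of 3 independent experiments.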

pIC50 [1] | pIC50 [2] | pIC50 [3] | Structure (SMILES)
6.00 | < 5.00 | < 5.00 | O=S(=O)(Nc1ccc(F)c(C#Cc2ccc3[nH]ncc3c2)c1F)c1cccc(Cl)c1
8.38 | 6.04 | < 5.22 | COc1n[nH]c2ncc(C#Cc3c(F)ccc(NS(=O)(=O)c4cccc(Cl)c4)c3F)cc12
7.65 | < 5.00 | < 5.00 | O=S(=O)(Nc1ccc(F)c(C#Cc2cnc3[nH]ccc3c2)c1F)c1cccc(Cl)c1
8.30 | < 6.00 | < 6.00 | COc1n[nH]c2ncc(C#Cc3c(F)ccc(NS(=O)(=O)c4cccc(Br)c4)c3F)cc12
